Results as given in ChEMBL document CHEMBL4823293, “Fragment-based lead discovery to identify novel inhibitors that target the ATP binding site of pyruvate dehydrogenase kinases” (Bioorg Med Chem, 2021).

Columns and labels:
[1] = molecular target: T1, [Pyruvate dehydrogenase (acetyl-transferring)] kinase isozyme 2, mitochondrial (Homo sapiens, UniProt Q15119); test: Inhibition of human PDHK2 assessed as reduction in acetyl-coenzymeA formation by RapidFire mass spectrometry
Outline: (§1)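 PDHK reaction read through downstream PDH product. Reaction mix diluted 25-fold in 0.1% formic acid. Acetyl-CoA captured on graphitic carbon SPE (5 mM ammonium acetate pH 10.0), eluted with buffer/acetonitrile/acetone 50:25:25. […] MRM at 808/79 and 808/408; peak AUC quantified, ATP signal confirming each injection.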

[2] = molecular target: T2, [Pyruvate dehydrogenase (acetyl-transferring)] kinase isozyme 4, mitochondrial (Homo sapiens, UniProt Q16654); test: Inhibition of human PDHK4 assessed as reduction in acetyl-coenzymeA formation by RapidFire mass spectrometry; outline: as §1
Target sequence in this assay (Q16654 whole entry): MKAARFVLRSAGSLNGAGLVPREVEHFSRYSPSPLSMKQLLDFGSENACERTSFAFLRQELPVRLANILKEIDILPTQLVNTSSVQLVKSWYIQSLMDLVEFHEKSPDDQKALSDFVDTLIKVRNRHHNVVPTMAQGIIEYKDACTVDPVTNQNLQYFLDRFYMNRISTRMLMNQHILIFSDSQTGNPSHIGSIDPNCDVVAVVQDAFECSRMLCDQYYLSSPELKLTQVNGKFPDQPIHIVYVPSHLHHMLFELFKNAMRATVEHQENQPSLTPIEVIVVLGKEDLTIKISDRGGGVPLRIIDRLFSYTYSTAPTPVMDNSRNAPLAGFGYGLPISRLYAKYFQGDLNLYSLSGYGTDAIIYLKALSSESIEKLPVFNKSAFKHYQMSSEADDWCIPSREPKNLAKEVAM

[3] = molecular target: T1, [Pyruvate dehydrogenase (acetyl-transferring)] kinase isozyme 2, mitochondrial; test: Inhibition of human PDHK2 co-complexed with porcine PDH using sodium pyruvate, coenzymeA and NAD as substrate preincubated with enzyme complex for 45 mins followed by ATP addition and then later incubated with substrate for 90 mins by absorption spectrophotometric assay
[4] = molecular target: T2, [Pyruvate dehydrogenase (acetyl-transferring)] kinase isozyme 4, mitochondrial; test: Inhibition of human PDHK4 co-complexed with porcine PDH using sodium pyruvate, coenzymeA and NAD as substrate preincubated with enzyme complex for 45 mins followed by ATP addition and then later incubated with substrate for 90 mins by absorption spectrophotometric assay
Target sequence in this assay (Q16654 whole entry): as above

[5] = molecular target: [Pyruvate dehydrogenase (acetyl-transferring)] kinase isozyme 1, mitochondrial (Homo sapiens, UniProt Q15118); test: Inhibition of human PDHK1 co-complexed with porcine PDH using sodium pyruvate, coenzymeA and NAD as substrate preincubated with enzyme complex for 45 mins followed by ATP addition and then later incubated with substrate for 90 mins by absorption spectrophotometric assay
Outline: (§2)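 Recombinant human PDHK mixed with porcine PDH complex, held overnight at 4 °C to form PDH/PDHK complex. Inhibitor plus 0.3 or 10 µM ATP, 45 min at room temperature. Then 5.0 mM CoA, 5.0 mM pyruvate, 12 mM NAD added, 90 min at room temperature. NADH A340 taken before and after; IC50 from Hill-type curve fit against 0% and 100% activity controls.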

[6] = molecular target: Heat shock protein HSP90 (Homo sapiens) (UniProt P07900+P08238); test: Inhibition of HSP90 (unknown origin) at 30 uM using labelled geldanamycin by fluorescence polarization assay; type: protein assay
Outline: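 Competitive fluorescence polarization with labelled geldanamycin probe, run as a commercial HSP90 assay kit; read as percent inhibition at a single concentration.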

[7] = molecular target: T3, Branched-chain alpha-ketoacid dehydrogenase kinase (Homo sapiens, UniProt O14874); test: Inhibition of human recombinant BCKDK at 500 uM incubated for 60 mins by ADP-Glo kinase assay
Outline: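 Human recombinant BCKDK with inhibitor and 0.2 µM ATP, 60 min at 37 °C. ADP-Glo reagent 40 min at room temperature to stop and deplete ATP, then detection reagent 40 min to convert ADP to ATP; luminescence read.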

[8] = molecular target: Microtubule-associated serine/threonine-protein kinase 1 (Homo sapiens) (UniProt Q9Y2H9); test: Inhibition of human partial length wild type MAST1 (S346 to V730 residues) expressed in mammalian expression system at 10 uM by KINOMEscan analysis
Outline: (§3)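 Competition-binding KINOMEscan service panel of 59 kinases; percent inhibition at 10 µM.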

[9] = molecular target: Serine/threonine-protein kinase mTOR (Homo sapiens) (UniProt P42345); test: Inhibition of human partial length wild type mTOR (L1382 to W2549 residues) expressed in mammalian expression system at 10 uM by KINOMEscan analysis; outline: as §3
[10] = molecular target: [Pyruvate dehydrogenase (acetyl-transferring)] kinase isozyme 3, mitochondrial (Homo sapiens, UniProt Q15120); test: Inhibition of human PDHK3 co-complexed with porcine PDH using sodium pyruvate, coenzymeA and NAD as substrate preincubated with enzyme complex for 45 mins followed by ATP addition and then later incubated with substrate for 90 mins by absorption spectrophotometric assay; outline: as §2
[11] = molecular target: T2, [Pyruvate dehydrogenase (acetyl-transferring)] kinase isozyme 4, mitochondrial; test: Inhibition of human PDHK4 assessed as reduction in acetyl-coenzymeA formation at IC50 by RapidFire mass spectrometry relative to control; outline: as §1
Target sequence in this assay (Q16654 whole entry, looked up): as the sequence (Q16654 whole entry) above

[12] = molecular target: T3, Branched-chain alpha-ketoacid dehydrogenase kinase; test: Inhibition of human recombinant BCKDK incubated for 60 mins by ADP-Glo kinase assay

[Pyruvate dehydrogenase (acetyl-transferring)] kinase isozyme 1, mitochondrial, sequence (Q15118 whole entry): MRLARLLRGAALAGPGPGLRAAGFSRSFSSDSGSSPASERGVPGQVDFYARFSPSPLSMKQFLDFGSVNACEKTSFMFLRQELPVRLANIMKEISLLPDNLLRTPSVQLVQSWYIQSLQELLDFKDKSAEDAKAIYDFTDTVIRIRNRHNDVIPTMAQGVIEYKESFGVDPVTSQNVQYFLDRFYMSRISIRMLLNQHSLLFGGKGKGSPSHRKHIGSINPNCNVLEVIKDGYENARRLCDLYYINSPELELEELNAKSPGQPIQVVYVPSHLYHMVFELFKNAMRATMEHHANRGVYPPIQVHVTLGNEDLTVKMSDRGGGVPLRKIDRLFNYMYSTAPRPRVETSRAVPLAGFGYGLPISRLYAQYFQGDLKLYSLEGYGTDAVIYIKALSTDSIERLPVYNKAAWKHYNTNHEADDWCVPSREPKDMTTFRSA
[Pyruvate dehydrogenase (acetyl-transferring)] kinase isozyme 3, mitochondrial, sequence (Q15120 whole entry): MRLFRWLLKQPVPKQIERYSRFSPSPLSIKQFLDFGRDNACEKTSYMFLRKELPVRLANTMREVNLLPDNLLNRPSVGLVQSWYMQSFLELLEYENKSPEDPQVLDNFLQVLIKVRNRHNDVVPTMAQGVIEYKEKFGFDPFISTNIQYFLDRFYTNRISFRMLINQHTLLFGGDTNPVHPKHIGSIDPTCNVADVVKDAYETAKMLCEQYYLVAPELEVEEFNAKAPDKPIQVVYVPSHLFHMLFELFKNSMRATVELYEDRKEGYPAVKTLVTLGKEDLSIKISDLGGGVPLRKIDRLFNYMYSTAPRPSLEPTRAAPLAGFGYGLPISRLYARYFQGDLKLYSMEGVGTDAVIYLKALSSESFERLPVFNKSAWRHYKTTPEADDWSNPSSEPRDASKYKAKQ
Microtubule-associated serine/threonine-protein kinase 1 (Homo sapiens), sequence (Q9Y2H9 whole entry, looked up, the tested form may be a part): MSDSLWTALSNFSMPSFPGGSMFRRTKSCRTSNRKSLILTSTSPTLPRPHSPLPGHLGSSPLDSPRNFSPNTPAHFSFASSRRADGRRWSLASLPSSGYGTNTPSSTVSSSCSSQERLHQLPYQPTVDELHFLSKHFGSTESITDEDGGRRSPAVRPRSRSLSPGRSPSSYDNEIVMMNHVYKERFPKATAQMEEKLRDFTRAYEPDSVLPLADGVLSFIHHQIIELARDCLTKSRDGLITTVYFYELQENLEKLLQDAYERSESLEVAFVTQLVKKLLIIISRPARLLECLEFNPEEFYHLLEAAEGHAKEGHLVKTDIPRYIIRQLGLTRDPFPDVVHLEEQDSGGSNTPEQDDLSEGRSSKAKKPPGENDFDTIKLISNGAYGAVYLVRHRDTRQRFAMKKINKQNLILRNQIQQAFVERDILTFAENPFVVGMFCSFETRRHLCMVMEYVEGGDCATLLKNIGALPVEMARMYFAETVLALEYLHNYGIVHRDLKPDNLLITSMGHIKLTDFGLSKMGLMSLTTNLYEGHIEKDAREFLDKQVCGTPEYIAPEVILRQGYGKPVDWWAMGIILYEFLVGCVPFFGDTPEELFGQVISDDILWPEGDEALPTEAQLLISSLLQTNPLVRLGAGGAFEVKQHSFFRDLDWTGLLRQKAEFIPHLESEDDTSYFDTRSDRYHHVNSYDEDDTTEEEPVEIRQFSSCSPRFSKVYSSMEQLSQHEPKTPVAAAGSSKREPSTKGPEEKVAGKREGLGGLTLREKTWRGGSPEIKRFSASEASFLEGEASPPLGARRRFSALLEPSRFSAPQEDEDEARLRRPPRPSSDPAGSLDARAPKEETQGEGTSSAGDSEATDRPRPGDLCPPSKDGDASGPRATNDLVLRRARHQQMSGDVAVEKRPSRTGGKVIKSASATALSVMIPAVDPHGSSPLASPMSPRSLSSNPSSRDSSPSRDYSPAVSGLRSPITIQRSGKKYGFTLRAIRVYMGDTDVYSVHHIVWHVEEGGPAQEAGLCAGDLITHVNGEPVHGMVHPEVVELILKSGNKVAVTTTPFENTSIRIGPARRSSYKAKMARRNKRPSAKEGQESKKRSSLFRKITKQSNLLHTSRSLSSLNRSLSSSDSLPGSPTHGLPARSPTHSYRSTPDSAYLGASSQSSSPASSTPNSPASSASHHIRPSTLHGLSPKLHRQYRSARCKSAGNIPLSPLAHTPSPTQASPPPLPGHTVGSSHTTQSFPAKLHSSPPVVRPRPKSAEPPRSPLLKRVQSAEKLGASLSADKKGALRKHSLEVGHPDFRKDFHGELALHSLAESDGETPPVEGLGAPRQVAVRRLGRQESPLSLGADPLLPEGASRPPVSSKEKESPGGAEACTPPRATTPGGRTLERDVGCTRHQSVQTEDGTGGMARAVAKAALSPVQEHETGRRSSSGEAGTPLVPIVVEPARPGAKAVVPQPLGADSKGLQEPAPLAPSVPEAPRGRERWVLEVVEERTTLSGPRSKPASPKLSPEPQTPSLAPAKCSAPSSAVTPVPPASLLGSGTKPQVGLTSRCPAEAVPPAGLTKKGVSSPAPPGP

| SMILES | IC50 [3] [µM] | IC50 [4] [µM] | also measured |
| --- | --- | --- | --- |
| COC(=O)c1ccc(O)cc1O [METHYL 2,4-DIHYDROXYBENZOATE] | – | – | IC50 [1]: 192 µM; IC50 [2]: 345 µM |
| CCc1cccc2c1NC(=O)C2(C)C | 11 | > 300 | – |
| CNC(=O)c1[nH]c2nc(C)nc(Cl)c2c1Br | > 30 | > 30 | – |
| O=C1Cc2ccccc2N1 [OXINDOLE] | – | – | IC50 [1]: 958 µM; inhibition [11]: 29%; IC50 [2]: > 2000 µM |
| CNC(=O)c1[nH]c2nc(C)nc(Cl)c2c1C | 42.8 | > 100 | – |
| CCCc1[nH]c2nc(C)ncc2c1C | 14.7 | > 30 | – |
| CCCc1[nH]c2nc(C)nc(Cl)c2c1C | 9.9 | > 30 | – |
| C/C=C/c1[nH]c2nc(C)nc(Cl)c2c1Cl | 1.5 | 8 | – |
| CC1(C)C(=O)Nc2ccccc21 | 279 | > 300 | IC50 [1]: 50.2 µM; IC50 [2]: 890 µM |
| c1cnc2[nH]c3c(C4CC4)cccc3c2c1 | 3.5 | > 300 | – |

The next lines start with results.

| IC50 [3] [µM] | IC50 [4] [µM] | SMILES | also measured |
| --- | --- | --- | --- |
| > 300 | > 300 | CC1(C)C(=O)Nc2c(N)cccc21 | – |
| > 30 | > 30 | CCCc1[nH]c2nc(C)ncc2c1C#N | – |
| 0.59 | 12.8 | CNc1cccc2c1NC(=O)C2(C)C | IC50 [5]: 0.37 µM; inhibition [6]: 3.2%; inhibition [7]: 14%; inhibition [8]: 60%; inhibition [9]: 58%; IC50 [10]: 8.4 µM |
| 2.2 | 12.4 | CCCc1[nH]c2nc(C)ncc2c1Br | – |
| 2 | 12 | Cc1cnc2[nH]c3c(C4CC4)cccc3c2c1 | – |
| 4.9 | 43.6 | CC1(C)C(=O)Nc2c(C3CC3)cccc21 | – |
| 0.71 | 5.9 | Cc1cnc2[nH]c3c(C4CC4)cccc3c2n1 | IC50 [12]: > 300 µM |
| 1.8 | 11 | CCCc1[nH]c2nc(C)ncc2c1Cl | – |
